S1P1 ag-PAM: agonists and agonism potentiators of human S1P1 receptor; activation, % at 9.5 µM; AID 449; S1P1 CRE-bla cells, forskolin, beta-lactamase FRET, potentiator mode; S1P1 agonist co-added at EC20, 2 nM; 100% = saturating reference agonist, 0% = basal; hit rate 0.57% among 56,000; P21453;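 active = activation above a cutoff set at the mean activation of all tested compounds plus 3 SD, cut at about 54% in these data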;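 also: forskolin at 4 µM as EC80 and the EC20 agonist is SEW2871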
5HT1a ag: 5-HT1a (human) receptor agonism. CHO 5-HT1a Ga15 NFAT-bla reporter, FRET ratio; 0% basal, 100% maximal reference agonist. P08908. hit rate 0.56% among 65,000. AID 567. activation, % at 10 µM;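 active = activation above the screen-wide mean activation plus 3 SD, cut at about 19% in these data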
HTR1E antagonist: 5-HT1E (human) receptor antagonism. inhibition, % at 6 µM. hit rate 0.99% among 65,000. CHO 5-HT1E Ga15 NFAT-bla reporter, FRET, antagonist. AID 571. P28566;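 active = inhibition above a set limit, the mean inhibition across every tested compound plus 3 SD, cut at about 29% in these data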;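 also: signal is the 460 over 535 nm emission ratio of beta-lactamase substrate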
HTR1E agonist: 5-HT1E (human) receptor agonism. hit rate 0.69% among 65,000. P28566. CHO 5-HT1E Ga15 NFAT-bla reporter, FRET; 0% DMSO wells, 100% control agonist wells. activation, % at 6 µM;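 active = activation above a set limit, the screen-wide mean activation plus 3 SD, cut at about 8.5% in these data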
S1P3 ag: agonists of human S1P3 receptor | S1P3 NFAT-BLA reporter cells, agonism, FRET ratio; relative to 1 µM S1P, basal subtracted | activation, % at 4.5 µM | hit rate 0.1% among 60,000;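 active = activation above the screen-wide mean plus 3 SD, cut at about 4.5% in these data, passing the limit was not always enough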
Target sequence (Q99500 whole entry, looked up): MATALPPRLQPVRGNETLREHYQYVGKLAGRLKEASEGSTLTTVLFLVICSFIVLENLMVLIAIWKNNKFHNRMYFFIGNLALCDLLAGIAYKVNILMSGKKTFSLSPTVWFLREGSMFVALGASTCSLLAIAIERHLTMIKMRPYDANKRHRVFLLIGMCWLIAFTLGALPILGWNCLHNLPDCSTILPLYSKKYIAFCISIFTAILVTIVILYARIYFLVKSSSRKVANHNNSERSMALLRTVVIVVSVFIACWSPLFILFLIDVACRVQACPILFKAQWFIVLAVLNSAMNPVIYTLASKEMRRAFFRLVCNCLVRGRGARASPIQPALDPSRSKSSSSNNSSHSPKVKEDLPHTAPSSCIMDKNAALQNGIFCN
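Assay system: CHO cells stably expressing human S1P3, Gα16 and NFAT-β-lactamase reporter. Timing: overnight plating, 4 h compound 37 °C, 2 h substrate RT. Signal: β-lactamase FRET emission ratio 460/535 nm. Measure: percent activation versus median 1 µM S1P response, basal-subtracted, per plate. Repeats: primary screen single test, confirmation screen in triplicate.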
5HT1a antag: blocks the human serotonin 5-HT1a receptor; P08908; CHO 5-HT1a Ga15 NFAT-bla reporter, antagonist mode; inhibition, % at 10 µM; hit rate 0.68% among 62,000; AID 612;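 active = inhibition above the mean of all tested compounds plus 3 SD, cut at about 43% in these data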;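 also: receptor stimulated by 5-CT agonist at 100 nM near EC80; beta-lactamase reporter measured by ratiometric fluorescence of a cleavable substrate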
Hits are given with their value; 0 = inactive; - = no result given. Shown are actives, neighbours in structure and some others; about 3% of the full set was active somewhere.

SMILES	S1P1 ag-PAM	5HT1a ag	HTR1E antagonist	HTR1E agonist	S1P3 ag	5HT1a antag
O=C(NCc1ccco1)C1CCN(C(=O)c2cc3sccc3n2Cc2ccc(Cl)cc2)CC1	0	0	0	0	0	45
Cn1c(=O)c(=O)n(C)c2cc(S(=O)(=O)N3CCN(c4cccc(C(F)(F)F)c4)CC3)ccc21	0	0	0	0	0	0
Cc1ccccc1OCCNC(=O)CNC(=O)c1ccccc1O	-	0	0	0	0	0
CCOC(=O)N1CCC(NC(=O)C2CCCN(Cc3nc(-c4cccc(Cl)c4)oc3C)C2)CC1 (configuration not stated)	102.8	0	0	0	0	0
Oc1ccc(COCc2ccccc2)c2cccnc12	0	0	47.3	0	0	0
COc1ccc(CN(C(=O)CSc2nnc(-c3ccc(F)cc3)o2)c2ccc(F)cc2)cc1	0	0	0	0	0	0
Cc1oc(-c2ccccc2F)nc1CN1CCC(C(=O)NCCC2=CCCCC2)CC1	0	0	0	0	0	0
CCCOC(=O)c1ccc(Nc2cc(C)nc3ncnn23)cc1	0	105	0	0	0	0
O=C(Nc1ccc(N2CCOCC2)c(Cl)c1)c1cccnc1	0	0	0	0	0	0
Cc1ccc(C2C3CN(C(C)C)CC=C3C(C#N)=C(N)C2(C#N)C#N)cc1 (configuration not stated)	0	32	0	0	0	-
COCCn1c(SCc2ccc(C(=O)OC)o2)nc2ccccc2c1=O	0	0	0	0	0	0
CSc1ncccc1C(=O)OCc1ccccc1	0	0	0	0	0	0
CCOc1ccc(-n2c(SCc3nc(-c4cccs4)no3)nnc2-c2ccncc2)cc1	0	0	0	0	0	50
COc1c(C)cc(Br)cc1C(=O)Nc1cccc(-c2nc3ncccc3o2)c1	0	66	0	0	0	0
Cc1nn(-c2ccccc2)c(C)c1NS(=O)(=O)c1ccccc1	0	0	36	0	0	0
O=S(=O)(c1ccc(F)cc1)N1CCN(c2ncnc3c2cnn3-c2ccccc2)CC1	0	0	0	0	0	0
COc1ccccc1N1CCN(C/C=C/c2ccc(N(C)C)cc2)CC1	0	0	0	9.7	0	79
COc1ccc(NC(=O)CSC2CC(=O)N(c3ccc4c(c3)OCCO4)C2=O)cc1 (configuration not stated)	0	0	0	0	0	0
Fc1ccc(OCCOCCNCC2CCCO2)cc1 (configuration not stated)	0	0	0	0	0	-
COC(=O)CN(c1ccc(OC)cc1)S(=O)(=O)c1ccc(OC)c(OC)c1	-	20	0	0	0	0
COc1ccccc1-n1nnnc1SCc1ccccc1	0	0	0	0	0	0
CCN(CC)CCCN1C(=O)C(=O)/C(=C(/O)c2ccc3c(c2)CC(C)O3)C1c1cccnc1 (configuration not stated)	0	0	0	0	0	-
CS(=O)c1nc(-c2ccc(Br)cc2)cc(-c2ccccc2)c1C#N (configuration not stated)	0	0	43	0	0	81
Brc1ccccc1-c1nnc(CSc2nncn2-c2ccccc2)o1	0	171	0	0	0	0
COc1cc(-c2nnc(SCC(=O)Nc3cc(C)on3)n2C)cc(OC)c1O	0	0	0	0	0	0
SMILES	S1P1 ag-PAM	5HT1a ag	HTR1E antagonist	HTR1E agonist	S1P3 ag	5HT1a antag
CC(NC(=O)Nc1nnc(C(F)(F)F)s1)(C(F)(F)F)C(F)(F)F	80	0	54	0	0	-
CCOC(=O)COc1cccc2c(=O)n(CC(=O)N3CCc4ccccc43)ccc12	0	0	0	0	0	0
Nc1c(C(=O)NCc2ccc3c(c2)OCO3)c2nc3ccccc3nc2n1CCCN1CCOCC1	0	37.4	0	13.0	7.9	0
CCc1c(C)sc(NC(=O)c2cc(C3CC3)on2)c1C#N	0	0	0	0	0	0
CC(=O)N1CCN(CC(=O)Nc2c(Cl)cc(Cl)cc2Cl)CC1	0	0	0	0	0	0
Cc1[nH]c(=O)[nH]c(=O)c1S(=O)(=O)N1c2ccc(F)cc2CCC1C (configuration not stated)	0	0	0	0	0	0
CCOc1ccccc1N1CCN(Cc2cccc(OC)c2O)CC1	-	0	0	0	0	0
CC(=O)Nc1nc(=O)c2ccccc2s1	0	0	0	0	0	47
c1ccc(-c2nc3nonc3nc2-c2ccccc2)cc1	0	0	0	0	6.1	0

Screening data as filed in PubChem.
